Key:
RKO [1] = assay: Cytotoxicity against cell cycle arrested RKOp27 cells after 72 hrs by alamar blue assay; assay type: functional, cell-based; conditions: Homo sapiens
Procedure, shortened: (§1)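 Human colon carcinoma RKOp27 line carrying ponasterone-A-inducible p27kip1. Induction gives G1-arrested cells, and uninduced cells stay proliferating. Viability was read as metabolic activity by Alamar Blue. IC50 values are the mean ± SD of two independent experiments, each with quadruplicate samples per concentration.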

RKO [2] = assay: Cytotoxicity against proliferating RKOp27 cells after 72 hrs by Alamar Blue assay; assay type: functional, cell-based; conditions: Homo sapiens; procedure, shortened: as §1
Tubulin (Bos taurus) = assay: Inhibition of [3H]colchicine binding to beta tubulin
Tubulin = Tubulin (Bos taurus, UniProt Q6B856+Q862L2+Q862F3); assay: Inhibition of MAP containing bovine brain tubulin polymerization; assay type: functional
RKO [3] = assay: Cytotoxicity against RKOp27 cells at 30 uM after 72 hrs by alamar blue assay; assay type: functional, cell-based; conditions: Homo sapiens

| IC50 (Tubulin (Bos taurus)) [µM] | IC50 (Tubulin) [µM] | Structure (SMILES) | IC50 (RKO [1]) [µM] | IC50 (RKO [2]) [µM] | Activity (RKO [3]) |
| --- | --- | --- | --- | --- | --- |
| – | – | COc1ccc(Nc2nc(-n3cnc4ccccc43)cs2)cc1 | > 100 | > 100 | – |
| – | – | Cc1nccn1-c1csc(Nc2ccccc2)n1 | > 100 | 32.5 | – |
| – | – | COc1cccc(Nc2nc(-n3ccnc3C)cs2)c1 | > 100 | 22.5 | – |
| – | – | c1ccc(Nc2nc(-n3ccnc3)cs2)cc1 | > 100 | > 100 | – |
| – | – | Cc1nccn1-c1csc(Nc2ccc(S(N)(=O)=O)cc2)n1 | > 100 | 49 | – |
| – | – | COc1cc2c(c(OC)c1OC)-c1ccc(OC)c(=O)cc1[C@@H](NC(C)=O)CC2 [COLCHICINE] | > 5 | 0.016 | – |
| – | – | COc1cccc(Nc2nc(-n3cc(C)nc3C)cs2)c1 | 60 | 22.5 | – |
| – | – | Cc1nc2ccccc2n1-c1csc(Nc2cccc(Br)c2)n1 | 85 | 36 | – |
| – | – | Cc1nc2ccccc2n1-c1csc(Nc2ccc(S(N)(=O)=O)cc2)n1 | 95 | 45 | – |
| – | – | Cc1nc2ccccc2n1-c1csc(Nc2ccccc2)n1 | 50 | 40 | – |
| 8 | – | COc1ccc(Nc2nc(-n3ccnc3C)cs2)cc1 | > 100 | 1.6 | – |
| 4 | – | Cc1cn(-c2csc(Nc3ccc(Br)cc3)n2)c(C)n1 | 45 | 0.4 | – |
| – | – | Cc1cn(-c2csc(Nc3cccc(Br)c3)n2)c(C)n1 | > 100 | > 100 | – |
| 0.75 | 3 | Cc1ccc(Nc2nc(-n3ccnc3C)cs2)cc1 | > 100 | 0.45 | – |
| 6.25 | – | Cc1ccc(Nc2nc(-n3cc(C)nc3C)cs2)cc1 | > 100 | 0.2 | – |
| 7.5 | – | COc1ccc(Nc2nc(-n3cc(C)nc3C)cs2)cc1 | > 100 | 0.25 | – |
| 1 | – | Cc1nc(C)c(-c2csc(Nc3ccc(Br)cc3)n2)s1 | 30 | 0.7 | – |
| 1.25 | 1.2 | Cc1nc2ccccc2n1-c1csc(Nc2ccc(Br)cc2)n1 | 60 | 0.09 | – |
| – | – | COc1cccc(Nc2nc(-n3c(C)nc4ccccc43)cs2)c1 | 60 | 40 | – |
| – | – | COc1ccc(Nc2nc(-n3ccnc3)cs2)cc1 | > 100 | > 100 | – |
| – | – | Cc1nccn1-c1csc(Nc2cccc(Br)c2)n1 | > 100 | > 100 | – |
| – | – | c1ccc(Nc2nc(-n3cnc4ccccc43)cs2)cc1 | > 100 | > 100 | – |
| – | – | Cc1nccn1-c1csc(Nc2ccc(Br)cc2)n1 | > 100 | 30 | Not toxic |
| 0.75 | 1.25 | COc1ccc(Nc2nc(-n3c(C)nc4ccccc43)cs2)cc1 | 52.5 | 0.025 | – |
| 100 | – | Brc1ccc(Nc2nc(-n3cnc4ccccc43)cs2)cc1 | > 100 | > 100 | – |
| – | – | COc1cc([C@@H]2c3cc4c(cc3[C@H](O)[C@H]3COC(=O)[C@H]23)OCO4)cc(OC)c1OC [PODOFILOX] | > 0.5 | 0.029 | – |
